Where two headings read alike, the source gives them in different places.
How the values were obtained:
PSMA [1] = target: T1, PSMA (Homo sapiens, UniProt Q04609); assay: PSMA inhibition assay; type: biochemical; details: LNCaP cell lysates, 4 μM NAAG
How it was run: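 PSMA source: LNCaP cell lysate. Test compound (0.01 nM–100 μM) incubated with 4 μM NAAG, 37 °C, 2 h. Released glutamate detected with Amplex Red glutamic acid working solution, 37 °C, 60 min; fluorescence ex 490/em 642 nm. IC50 from semilog inhibition curves, then Ki by Cheng–Prusoff. Triplicates; whole inhibition study repeated at least once.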

[2] = Octanol-water partition coefficient; type: physicochemical; details: pH 7.4
kidneys = assay: Radiation dosimetry; type: in vivo, NOD-SCID mice
PSMA [3] = target: T1, PSMA; details: for comparison; cited from earlier work
[4] = test system: PSMA^+ PC3 PIP and PSMA^− PC3 flu xenografts; assay: Small animal PET imaging; type: in vivo, NOD-SCID mice
How it was run: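 Male NOD-SCID mice given 1 × 106 PSMA+ PC3 PIP and PSMA− PC3 flu cells s.c. in opposite flanks, cells trypsinized at 80–90% confluence into HBSS. Imaged at 3–5 mm tumors after i.v. 0.36 mCi (13.3 MBq) radiotracer in 0.2 mL PBS under isoflurane/oxygen. PET/CT at 30, 60, 120 min; 10 min per bed, 20 min total; 250–700 keV; FORE/2D-OSEM, decay/dead-time/scatter corrected.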

T1 sequence (Q04609 whole entry): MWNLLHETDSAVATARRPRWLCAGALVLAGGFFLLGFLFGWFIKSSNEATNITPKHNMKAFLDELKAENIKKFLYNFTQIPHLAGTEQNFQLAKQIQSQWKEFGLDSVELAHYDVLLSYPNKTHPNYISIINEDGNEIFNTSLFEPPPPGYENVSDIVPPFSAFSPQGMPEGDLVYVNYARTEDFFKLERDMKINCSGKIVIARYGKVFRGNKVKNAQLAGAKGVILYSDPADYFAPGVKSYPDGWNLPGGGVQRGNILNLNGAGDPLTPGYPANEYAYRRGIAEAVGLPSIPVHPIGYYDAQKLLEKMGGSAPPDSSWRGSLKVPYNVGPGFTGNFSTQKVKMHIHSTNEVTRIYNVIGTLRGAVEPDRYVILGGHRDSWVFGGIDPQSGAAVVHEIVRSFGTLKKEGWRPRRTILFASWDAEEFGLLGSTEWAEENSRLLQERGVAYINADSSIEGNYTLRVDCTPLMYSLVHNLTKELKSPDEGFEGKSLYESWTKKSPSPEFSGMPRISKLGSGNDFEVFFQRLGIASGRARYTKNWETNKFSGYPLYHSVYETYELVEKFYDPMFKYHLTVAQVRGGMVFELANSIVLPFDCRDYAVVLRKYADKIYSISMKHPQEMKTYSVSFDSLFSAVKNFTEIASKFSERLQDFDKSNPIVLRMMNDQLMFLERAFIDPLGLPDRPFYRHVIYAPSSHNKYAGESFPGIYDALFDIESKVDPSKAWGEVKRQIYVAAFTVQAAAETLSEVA

## O=C(O)CCC(NC(=O)NC(CCCCNC(=O)CCc1cn(CCF)nn1)C(=O)O)C(=O)O (stereo not shown) [YC-88, 2-[3-(1-Carboxy-5-{3-[1-(2-fluoroethyl)-1 H-1,2,3-tria-zol-yl]propanamido}pentyl)ureido]pentanedioic Acid]
PSMA [1]; 37 °C, 2 h, Cheng–Prusoff conversion
  Ki: 12.9 nM
PSMA [1]; read-out: Ki 95% confidence intervals
  Ki: 8.7 to 19.1 nM

## O=C(O)CCC(NC(=O)NC(CCCCNC(=O)c1ccc([18F])nc1)C(=O)O)C(=O)O (stereo not shown) [[^18F]DCFPyL, 2-(3-{1-carboxy-5-[(6-[^18F]fluoropyridine-3-carbonyl)-amino]-pentyl}-ureido)-pentanedioic acid, reference compound]
[2]
  logP: -3.27
kidneys; male, NOD-SCID, mouse, in vivo
  AUC: 340.74 % ID/g-h
  biological half-life: 1.20 h

## O=C(O)CCC(NC(=O)NC(CCCCNC(=O)c1ccc(F)cc1)C(=O)O)C(=O)O (stereo not shown) [DCFBzL]
PSMA [3]
  Ki: 0.19 nM

## O=C(O)CCC(NC(=O)NC(CCCCNC(=O)CCc1cn(CC[18F])nn1)C(=O)O)C(=O)O (stereo not shown) [[^18F]YC-88, 2-[3-(1-carboxy-5-{3-[1-(2-[^18F]fluoroethyl)-1H-1,2,3-triazol-yl]propanamido}pentyl)ureido]-pentanedioic acid]
[2]; 1-octanol and PBS
  logP: −3.91
kidneys; kidneys
  AUC: 70.7 % ID/g-h
  AUC ratio (agent/YC-88): 1
  kidney absorbed dose, decrease compared to [^18F]DCFPyL: ~5 fold
kidneys; kidneys, single exponential fit of % ID/g data
  biological half-life: 1.52 h
[4]; 30, 60, 120 min postinjection
  uptake in normal tissues on PET images: extremely low uptake
[4]; as early as 30 min postinjection, 0.36 mCi i.v.
  PSMA^+ PC3 PIP tumor uptake on PET images: Intense

Reference: PMC5516890 (Bioconjugate chemistry, 2016)
